Experimental data published in ChEMBL document CHEMBL1126670, “Cyclic peptides as selective tachykinin antagonists” (J Med Chem, 1993).
Where a SMILES comes first, the peptide text is derived from it.

Legend:
Details in all cases: read-out: pA2 (converted)
Substance-K receptor = biological target: T1, Substance-K receptor (Rattus norvegicus, UniProt P16610); test: Inhibition of eledoisin binding to NK-2 receptor in rat vas deferens
T1 sequence (P16610 whole entry): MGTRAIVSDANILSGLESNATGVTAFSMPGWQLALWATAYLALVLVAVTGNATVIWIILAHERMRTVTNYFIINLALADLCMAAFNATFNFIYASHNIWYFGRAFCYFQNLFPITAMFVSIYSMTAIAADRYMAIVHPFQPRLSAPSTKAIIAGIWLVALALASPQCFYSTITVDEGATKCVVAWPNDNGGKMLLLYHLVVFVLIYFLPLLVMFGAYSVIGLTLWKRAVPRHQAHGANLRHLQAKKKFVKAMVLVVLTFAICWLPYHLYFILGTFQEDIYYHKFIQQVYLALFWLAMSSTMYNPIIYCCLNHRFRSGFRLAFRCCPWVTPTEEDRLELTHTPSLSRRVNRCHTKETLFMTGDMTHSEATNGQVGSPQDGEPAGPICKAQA
Procedure, shortened: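 Vas deferens from Sprague-Dawley rats (200–300 g), electrically stimulated contractions with supramaximal rectangular bipolar pulses. Eledoisin log dose-response curves; antagonism taken from rightward shift. pA2 by Schild regression over three or more antagonist concentrations, or apparent pA2 from one antagonist concentration via the standard Schild equation assuming unit slope.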

Substance-P receptor = Substance-P receptor (Cavia porcellus, UniProt P30547); test: Tested for antagonist activity toward NK-1 receptor in guinea pig ileum against the agonist eledoisin (mean +/-, n=4); format: functional, tissue-based
Procedure, shortened: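 Guinea pig (male Dunkin-Hartley, 300–400 g) small-intestine longitudinal muscle, isometric contraction in Krebs-Henseleit at 37 °C with atropine, mepyramine, methysergide (each 5 μM) and indomethacin (1 μM). Antagonism measured as rightward shift of log dose-response curves to eledoisin. pA2 from Schild regression (least squares, three or more antagonist concentrations, three or more observations each), or apparent pA2 at a single concentration assuming unit slope (mean of 3–4 observations).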

Neuromedin-K receptor = biological target: T2, Neuromedin-K receptor (Rattus norvegicus, UniProt P16177); test: Tested for antagonist activity toward NK-3 receptor in rat portal vein against the agonist eledoisin (mean +/-, n=4); format: functional
T2 sequence (P16177 whole entry): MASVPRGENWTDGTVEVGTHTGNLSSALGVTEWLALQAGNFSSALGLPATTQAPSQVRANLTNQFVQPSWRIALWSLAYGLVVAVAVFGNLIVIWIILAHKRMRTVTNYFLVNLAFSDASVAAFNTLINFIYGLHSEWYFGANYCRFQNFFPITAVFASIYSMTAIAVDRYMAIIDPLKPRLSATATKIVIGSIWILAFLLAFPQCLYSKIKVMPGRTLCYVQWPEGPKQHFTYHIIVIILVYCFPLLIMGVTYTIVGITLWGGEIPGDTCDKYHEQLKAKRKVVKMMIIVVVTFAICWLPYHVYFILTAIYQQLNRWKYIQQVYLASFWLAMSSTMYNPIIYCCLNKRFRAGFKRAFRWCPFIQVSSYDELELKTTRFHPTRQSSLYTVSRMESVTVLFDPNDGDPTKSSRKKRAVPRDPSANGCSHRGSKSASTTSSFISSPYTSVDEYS
Procedure, shortened: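 Rat portal vein longitudinal strips; frequency and amplitude of myogenic contractions recorded. Antagonist activity derived from rightward shift of eledoisin log dose-response curves. pA2 by Schild regression, least squares, three or more antagonist concentrations, or apparent pA2 at a single antagonist concentration assuming unit slope (mean of three or four observations).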

Chain of Substance-P receptor (P30547 whole entry): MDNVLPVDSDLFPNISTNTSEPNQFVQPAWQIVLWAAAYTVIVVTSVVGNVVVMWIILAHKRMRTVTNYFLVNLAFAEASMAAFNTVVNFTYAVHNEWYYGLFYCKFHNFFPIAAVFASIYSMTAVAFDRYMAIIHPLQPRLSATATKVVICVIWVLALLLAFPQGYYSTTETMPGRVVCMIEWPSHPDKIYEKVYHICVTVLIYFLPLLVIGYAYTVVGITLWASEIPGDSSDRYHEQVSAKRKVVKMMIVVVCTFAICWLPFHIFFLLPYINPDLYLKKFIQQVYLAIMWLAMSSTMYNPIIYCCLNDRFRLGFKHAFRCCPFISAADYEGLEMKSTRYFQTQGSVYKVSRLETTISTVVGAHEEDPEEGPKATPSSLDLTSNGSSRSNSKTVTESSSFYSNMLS

SMILES	Kb (Substance-K receptor)	Kb (Substance-P receptor)	Kb (Neuromedin-K receptor)
CSCC[C@@H]1NC(=O)[C@H](CC(C)C)NC(=O)[C@@H]2CCCN2C(=O)[C@H](Cc2ccccc2)NC(=O)[C@H](Cc2c[nH]c3ccccc23)NC(=O)[C@H](CCC(N)=O)NC1=O	15.8 µM		
CSCC[C@@H]1NC(=O)[C@H](CC(C)C)N2C=C[C@@H](NC(=O)[C@H](Cc3ccccc3)NC(=O)[C@](C)(c3cccc4ccccc34)NC(=O)[C@H](CCC(N)=O)NC1=O)C2=O	2.51 µM		
CSCC[C@@H]1NC(=O)[C@H](CC(C)C)N2C=C[C@@H](NC(=O)[C@H](Cc3ccccc3)NC(=O)[C@H](Cc3ccccc3)NC(=O)[C@H](CCC(N)=O)NC1=O)C2=O	15.8 µM		
CSCC[C@@H]1NC(=O)[C@H](CC(C)C)NC(=O)[C@H]2CCCN2C(=O)[C@H](Cc2ccccc2)NC(=O)[C@H](Cc2c[nH]c3ccccc23)NC(=O)[C@H](CCC(N)=O)NC1=O	20 µM		

More lines, now with the values ahead:

Kb (Substance-K receptor)	Kb (Substance-P receptor)	Kb (Neuromedin-K receptor)	SMILES
0.00794 µM	2 µM	7.94 µM	CSCC[C@@H]1NC(=O)[C@H](CC(C)C)NC(=O)CNC(=O)[C@H](Cc2ccccc2)NC(=O)[C@H](Cc2c[nH]c3ccccc23)NC(=O)[C@H](CCC(N)=O)NC1=O (cyclo(FGLMQW))
0.631 µM			CSCC[C@@H]1NC(=O)[C@H](CC(C)C)NC(=O)[C@H](Cc2ccccc2)NC(=O)[C@H](Cc2c[nH]c3ccccc23)NC(=O)[C@H](CCC(N)=O)NC1=O (cyclo(FLMQW))
